Data reported in ChEMBL document CHEMBL1149790, “Synthesis of some novel thiourea derivatives obtained from 5-[(4-aminophenoxy)methyl]-4-alkyl/aryl-2,4-dihydro-3H-1,2,4-triazole-3-thiones and evaluation as antiviral/anti-HIV and anti-tuberculosis agents” (Eur J Med Chem, 2008).
Values after ≈ are worked out from the molar mass of the structure shown.

What was measured:
[1] = test system: Respiratory syncytial virus; assay: Antiviral activity against respiratory syncytial virus in human HeLa cells assessed as inhibition of virus-induced cytopathogenicity; type: functional
In short: (§1)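 Confluent cell monolayers (E6SM, HEL, HeLa or Vero, per line) inoculated with 100 CCID50 virus; 1 h adsorption, residual virus removed, then incubated with compound at 400, 200, 100 … µg/ml. Cytopathicity scored once complete in untreated virus controls; MIC = concentration inhibiting virus-induced cytopathicity.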

Human alphaherpesvirus 3 [2] = assay: Antiviral activity against TK+ VZV OKA infected HEL cells assessed as reduction in virus plaque formation; type: functional, organism-based; settings: Human alphaherpesvirus 3, OKA
Coxsackievirus B4 [3] = assay: Antiviral activity against Coxsackie virus B4 in african green monkey Vero cells assessed as reduction of virus-induced cytopathogenicity; type: functional; settings: Enterovirus B; in short: as §1
Human alphaherpesvirus 1 [4] = assay: Antiviral activity against thymidine kinase deficient and acyclovir resistant HSV1 KOS in human HEL cells assessed as reduction of virus-induced cytopathogenicity; type: functional; settings: Human alphaherpesvirus 1, KOS; in short: as §1
[5] = Cytotoxicity against human E6SM cells; type: cell-based; settings: E6SM cells
In short: (§2)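 Uninfected cell cultures exposed to test compounds alongside antiviral assays; minimum cytotoxic concentration (MCC) = concentration causing a microscopically detectable alteration of cell morphology.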

Vero = assay: Cytotoxicity against african green monkey Vero cells; type: cell-based; settings: chlorocebus sabaeus; in short: as §2
Sindbis virus = assay: Antiviral activity against Sindbis virus in african green monkey Vero cells assessed as reduction of virus-induced cytopathogenicity; type: functional; in short: as §1
[6] = test system: Vesicular stomatitis virus; assay: Antiviral activity against vesicular stomatitis virus in human HeLa cells assessed as inhibition of virus-induced cytopathogenicity; type: functional; in short: as §1
Punta Toro virus = assay: Antiviral activity against Punta Toro virus in african green monkey Vero cells assessed as reduction of virus-induced cytopathogenicity; type: functional; in short: as §1
[7] = test system: Human immunodeficiency virus 1; assay: Antiviral activity against HIV1 3B in human MT4 cells assessed as protection against virus-induced cytopathogenicity by MTT assay; type: functional, organism-based; design: Activity: concentration or dose not given beside the values; settings: for IC50: Human immunodeficiency virus 1, 3B, MT4
In short: (§3)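 MT-4 cells at 6 × 10⁵ cells/ml infected with HIV-1 IIIB or HIV-2 ROD at 100–300 CCID50; compounds in serial five-fold dilutions, triplicate mock- and virus-infected wells. MTT viability read at 540 and 690 nm after 5 days, median OD of three wells; EC50 = 50% protection from viral cytopathic effect.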

Human alphaherpesvirus 1 [8] = assay: Antiviral activity against thymidine kinase deficient and acyclovir resistant HSV1 KOS in human E6SM cells assessed as reduction of virus-induced cytopathogenicity; type: functional; settings: Human alphaherpesvirus 1, KOS; in short: as §1
[9] = Cytotoxicity against human HEL cells assessed as alteration of cell morphology; type: cell-based; in short: as §2
Human alphaherpesvirus 3 [10] = assay: Antiviral activity against TK- VZV 07/1 infected HEL cells assessed as reduction in virus plaque formation; type: functional, organism-based; settings: Human alphaherpesvirus 3, 07/1, HEL
Human betaherpesvirus 5 [11] = assay: Antiviral activity against human cytomegalovirus Davis infected HEL cells assessed as reduction in virus plaque formation; type: functional, organism-based; settings: Human betaherpesvirus 5, Davis
Coxsackievirus B4 [12] = assay: Antiviral activity against Coxsackie virus B4 in human HeLa cells assessed as inhibition of virus-induced cytopathogenicity; type: functional; settings: Enterovirus B; in short: as §1
[13] = Cytotoxicity against human HeLa cells; type: cell-based; in short: as §2
Human alphaherpesvirus 2 [14] = assay: Antiviral activity against HSV2 G in human HEL cells assessed as reduction of virus-induced cytopathogenicity; type: functional; settings: Human alphaherpesvirus 2, G; in short: as §1
Human alphaherpesvirus 2 [15] = assay: Antiviral activity against HSV2 G in human E6SM cells assessed as reduction of virus-induced cytopathogenicity; type: functional; settings: Human alphaherpesvirus 2, G; in short: as §1
[16] = test system: Human immunodeficiency virus 2; assay: Antiviral activity against HIV2 ROD in human MT4 cells assessed as protection against virus-induced cytopathogenicity by MTT assay; type: functional, organism-based; design: Activity: concentration or dose not given beside the values; settings: for IC50: Human immunodeficiency virus 2, ROD, MT4; in short: as §3
[17] = Cytotoxicity against human MT4 cells by MTT assay; type: cell-based
In short: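 Mock-infected MT-4 cells (6 × 10⁵ cells/ml) with serial five-fold compound dilutions in triplicate; MTT reduction read at 540 and 690 nm after 5 days, median OD of three wells; CC50 = concentration reducing OD540 of mock-infected control by 50%.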

[18] = test system: Mammalian orthoreovirus 1; assay: Antiviral activity against Reo virus 1 in african green monkey Vero cells assessed as reduction of virus-induced cytopathogenicity; type: functional; in short: as §1
Human alphaherpesvirus 1 [19] = assay: Antiviral activity against HSV1 KOS in human HEL cells assessed as reduction of virus-induced cytopathogenicity; type: functional; settings: Human alphaherpesvirus 1, KOS; in short: as §1
Human betaherpesvirus 5 [20] = assay: Antiviral activity against human cytomegalovirus AD169 infected HEL cells assessed as reduction in virus plaque formation; type: functional, organism-based; settings: Human betaherpesvirus 5, AD169, HEL
Human respirovirus 3 = assay: Antiviral activity against Parainfluenza 3 virus in african green monkey Vero cells assessed as reduction of virus-induced cytopathogenicity; type: functional; in short: as §1
[21] = test system: Vesicular stomatitis virus; assay: Antiviral activity against in Vesicular stomatitis virus in human E6SM cells assessed as reduction of virus-induced cytopathogenicity; type: functional; in short: as §1
Human alphaherpesvirus 1 [22] = assay: Antiviral activity against HSV1 KOS in human E6SM cells assessed as reduction of virus-induced cytopathogenicity; type: functional; settings: Human alphaherpesvirus 1, KOS; in short: as §1
[23] = test system: Vesicular stomatitis virus; assay: Antiviral activity against in Vesicular stomatitis virus in human HEL cells assessed as reduction of virus-induced cytopathogenicity; type: functional; in short: as §1
[24] = Cytotoxicity against human HEL cells assessed as reduction of cell growth; type: cell-based
In short: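 HEL cells; CC50 = compound concentration reducing cell growth by 50%.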

| Structure (SMILES) | MIC [1] [µg/mL] | MIC (Coxsackievirus B4 [3]) [µg/mL] | MIC (Human alphaherpesvirus 1 [4]) [µg/mL] | MCC [5] [µg/mL] | Activity (Vero) [µg/mL] | MIC (Sindbis virus) [µg/mL] | MIC [6] [µg/mL] | MIC (Punta Toro virus) [µg/mL] | MIC (Human alphaherpesvirus 1 [8]) [µg/mL] | MCC [9] [µg/mL] | MIC (Coxsackievirus B4 [12]) [µg/mL] | MCC [13] [µg/mL] | MIC (Human alphaherpesvirus 2 [14]) [µg/mL] | MIC (Human alphaherpesvirus 2 [15]) [µg/mL] | MIC [18] [µg/mL] | MIC (Human alphaherpesvirus 1 [19]) [µg/mL] | MIC (Human respirovirus 3) [µg/mL] | MIC [21] [µg/mL] | MIC (Human alphaherpesvirus 1 [22]) [µg/mL] | MIC [23] [µg/mL] | further results |
| --- | --- | --- | --- | --- | --- | --- | --- | --- | --- | --- | --- | --- | --- | --- | --- | --- | --- | --- | --- | --- | --- |
| C=CCNC(=S)Nc1ccc(OCc2n[nH]c(=S)n2C)cc1 | > 80 | 48 (≈ 143 µM) | 240 (≈ 715 µM) | > 400 | 400 | > 80 | > 80 | > 80 | 240 (≈ 715 µM) | > 400 | > 80 | 400 | 240 (≈ 715 µM) | 240 (≈ 715 µM) | > 80 | > 400 | > 80 | > 400 | > 400 | > 400 | EC50 (Human alphaherpesvirus 3 [2]): > 100 µg/mL; Activity [7]: 1.5%; IC50 [7]: > 107 µg/mL; EC50 (Human alphaherpesvirus 3 [10]): > 100 µg/mL; EC50 (Human betaherpesvirus 5 [11]): > 100 µg/mL; Activity [16]: 3%; IC50 [16]: > 114 µg/mL; CC50 [17]: ≥ 107 µg/mL; EC50 (Human betaherpesvirus 5 [20]): > 100 µg/mL; CC50 [24]: > 50 µg/mL |
| Cn1c(COc2ccc(N)cc2)n[nH]c1=S | > 400 | > 3.2 | 80 (≈ 339 µM) | > 400 | 16 | > 3.2 | > 400 | > 3.2 | 80 (≈ 339 µM) | > 400 | > 400 | > 400 | 80 (≈ 339 µM) | 80 (≈ 339 µM) | > 3.2 | 400 (≈ 1690 µM) | > 3.2 | > 400 | 400 (≈ 1690 µM) | > 400 | EC50 (Human alphaherpesvirus 3 [2]): > 100 µg/mL; Activity [7]: 2.5%; IC50 [7]: > 125 µg/mL; EC50 (Human alphaherpesvirus 3 [10]): > 100 µg/mL; EC50 (Human betaherpesvirus 5 [11]): > 100 µg/mL; Activity [16]: 4%; IC50 [16]: > 125 µg/mL; CC50 [17]: ≥ 119 µg/mL; EC50 (Human betaherpesvirus 5 [20]): > 100 µg/mL; CC50 [24]: > 50 µg/mL |
| CNC(=S)Nc1ccc(OCc2n[nH]c(=S)n2-c2ccccc2)cc1 | > 80 | > 80 | > 400 | > 400 | 400 | > 80 | > 80 | > 80 | > 400 | > 400 | > 80 | 400 | > 400 | > 400 | > 80 | > 400 | > 80 | > 400 | > 400 | > 400 | EC50 (Human alphaherpesvirus 3 [2]): > 100 µg/mL; Activity [7]: 0.5%; IC50 [7]: > 83.5 µg/mL; EC50 (Human alphaherpesvirus 3 [10]): > 100 µg/mL; EC50 (Human betaherpesvirus 5 [11]): > 100 µg/mL; Activity [16]: 2%; IC50 [16]: > 113 µg/mL; CC50 [17]: ≥ 83.5 µg/mL; EC50 (Human betaherpesvirus 5 [20]): > 100 µg/mL; CC50 [24]: > 50 µg/mL |
| C=CCNC(=S)Nc1ccc(OCc2n[nH]c(=S)n2-c2ccccc2)cc1 | > 80 | 48 (≈ 121 µM) | 240 (≈ 604 µM) | > 400 | 400 | > 80 | > 80 | > 80 | 240 (≈ 604 µM) | > 400 | > 80 | 400 | 240 (≈ 604 µM) | 240 (≈ 604 µM) | > 80 | 240 (≈ 604 µM) | > 80 | 240 (≈ 604 µM) | 240 (≈ 604 µM) | 240 (≈ 604 µM) | EC50 (Human alphaherpesvirus 3 [2]): > 100 µg/mL; Activity [7]: 1.5%; IC50 [7]: > 92.3 µg/mL; EC50 (Human alphaherpesvirus 3 [10]): > 100 µg/mL; EC50 (Human betaherpesvirus 5 [11]): > 100 µg/mL; Activity [16]: 0.5%; IC50 [16]: > 103 µg/mL; CC50 [17]: 107 µg/mL (≈ 269 µM); EC50 (Human betaherpesvirus 5 [20]): > 100 µg/mL; CC50 [24]: > 50 µg/mL |
| O=c1[nH]c(=O)n([C@H]2C[C@H](O)[C@@H](CO)O2)cc1/C=C/Br [BRIVUDINE] | > 400 | > 400 | > 400 | > 400 | > 400 | > 400 | > 400 | > 400 | > 400 | > 400 | > 400 | ≥ 400 | 80 (≈ 240 µM) | 80 (≈ 240 µM) | > 400 | 0.0768 (≈ 0.231 µM) | > 400 | > 400 | 0.0768 (≈ 0.231 µM) | > 400 | EC50 (Human alphaherpesvirus 3 [2]): 0.02 µg/mL (≈ 0.06 µM); EC50 (Human alphaherpesvirus 3 [10]): 25 µg/mL (≈ 75 µM) |
| CCCCCCNC(=S)Nc1ccc(-c2n[nH]c(=S)n2C)cc1 | > 16 | > 16 | 48 (≈ 137 µM) | 400 | 80 | > 16 | > 16 | > 16 | 48 (≈ 137 µM) | 400 | > 16 | 80 | 48 (≈ 137 µM) | 48 (≈ 137 µM) | > 16 | 48 (≈ 137 µM) | > 16 | > 80 | 48 (≈ 137 µM) | > 80 | Activity [7]: 8%; IC50 [7]: > 8.82 µg/mL; Activity [16]: 0%; IC50 [16]: > 8.82 µg/mL; CC50 [17]: 8.82 µg/mL (≈ 25.2 µM) |
